Measured values taken from ChEMBL document CHEMBL4270646, “Novel antimalarial chloroquine- and primaquine-quinoxaline 1,4-di-N-oxide hybrids: Design, synthesis, Plasmodium life cycle stage profile, and preliminary toxicity studies” (Eur J Med Chem, 2018).
Activity calls are given as the source filed them. The rule behind the calls is not given here.

Columns and labels:
[1] = Cytotoxicity against human HepG2 cells expressing CD81 assessed as reduction in cell viability after 48 hrs by MTT assay; type: cell-based
Method in brief: (§1)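 Cells seeded at 2 × 10^5 per well and allowed 24 h at 37°C, 5% CO2 to form a monolayer. Dilutions added in triplicate and incubated 48 h. MTT (2 mg/mL) then added for 4 h, followed by DMSO for 20 min at room temperature. Absorbance read at 550 nm; DMSO diluent and untreated cells served as negative controls. CC50 derived from the curve.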

Plasmodium yoelii [2] = experiment: Antiplasmodial activity against Plasmodium yoelii 17XNL sporozoites infected in BALB/c mouse assessed as parasite burden at 100 mg/kg, po measured at day 4 by […] (reference value: 0.06%); type: functional
Method in brief: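 BALB/c mice (6-8 weeks, 20-23 g), n=4 per hybrid group and n=5 per control. Dosed orally at 100 mg/kg (100 µL) on days -1, 0, +1 and +2. Vehicle was DMSO 100%; primaquine diphosphate given at 30 mg/kg daily. On day 0, 5 x 10^3 cryopreserved P. yoelii 17XNL sporozoites injected i.v. Parasitaemia read by Giemsa smear and SYBR Green flow cytometry. Groups compared by Kruskal-Wallis test.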

[3] = Selectivity index, ratio of CC50 for human HepG2 cells to IC50 for GFP-expressing Plasmodium berghei sporozoites; type: toxicity; details: read-out: Ratio CC50/IC50
Method in brief: (§2)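 Selectivity index = CC50 (matching cell) / IC50 (matching parasite). Cell–parasite pairs: HepG2-CD81 with P. yoelii, HepG2 with P. berghei, human hepatocytes with P. falciparum.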

Plasmodium falciparum [4] = experiment: Antiplasmodial activity against GFP-harboring Plasmodium falciparum sporozoites infected in human primary hepatocytes assessed as reduction in parasite growth treated every 24 hrs by DAPI staining-based fluorescence microscopic analysis; type: functional, organism-based
Method in brief: (§3)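 Collagen-coated wells seeded with HepG2 (P. berghei), HepG2-CD81 (P. yoelii) or primary human hepatocytes (P. falciparum). Sporozoites added: 5×10^3 to 1×10^4 per well to the cell lines, 2.5×10^4 per well to hepatocytes. Compounds given at infection: top 10 µg/mL plus seven serial dilutions, renewed at 3 h and then every 24 h. Cultures grown 40 h (cell lines) or 8 days (hepatocytes) at 37°C. Methanol-fixed, HSP70 immunolabelled, DAPI counterstained. IC50 from logistic regression; triplicate.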

Plasmodium falciparum [5] = experiment: Antiplasmodial activity against chloroquine-sensitive Plasmodium falciparum 3D7 infected in human red blood cells assessed as reduction in parasite growth after 48 hrs by Hoechst 33342 staining based flow cytometric analysis; type: functional, organism-based; details: 3D7, 48 h
Method in brief: (§4)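 Ring-stage cultures (>80% rings) at 1% parasitaemia in A+ human erythrocytes, 2% haematocrit. Medium RPMI 1640 with 10% A+ serum, 37°C, 5% CO2/5% O2. Compounds in DMSO at 1.56–100 µg/mL final, DMSO ≤1%. After 48 h, cells stained with Hoechst 33342 and 1×10^4 counted by flow cytometry. IC50 from logistic dose-response regression; three independent experiments in triplicate.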

Plasmodium berghei [6] = experiment: Antiplasmodial activity against GFP-harboring Plasmodium berghei sporozoites infected in human HepG2 cells assessed as reduction in parasite growth treated every 24 hrs by DAPI staining-based fluorescence microscopic analysis; type: functional, organism-based; details: HepG2, 24 h; method in brief: as §3
[7] = Selectivity index, ratio of CC50 for human primary hepatocytes to IC50 for GFP-expressing Plasmodium falciparum sporozoites; type: toxicity; details: read-out: Ratio CC50/IC50; method in brief: as §2
[8] = Selectivity index, ratio of CC50 for human HepG2 cells to IC50 for multidrug-resistant Plasmodium falciparum […]; type: toxicity; details: read-out: Ratio CC50/IC50
Method in brief: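 Selectivity index = HepG2 CC50 / FCR-3 IC50. CC50 from MTT assay after 48 h exposure, A550. IC50 from 48 h Hoechst 33342 flow-cytometry assay.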

[9] = Cytotoxicity against human HepG2 cells assessed as reduction in cell viability after 48 hrs by MTT assay; type: cell-based; method in brief: as §1
[10] = Cytotoxicity against human primary hepatocytes assessed as reduction in cell viability after 48 hrs by MTT assay; type: cell-based, Hepatocyte; method in brief: as §1
Plasmodium falciparum [11] = experiment: Antiplasmodial activity against the multidrug-resistant Plasmodium falciparum […] infected in human red blood cells assessed as reduction in parasite growth after 48 hrs by Hoechst 33342 staining based flow cytometric analysis; type: functional, organism-based; method in brief: as §4
Plasmodium falciparum [12] = experiment: Antiplasmodial activity against GFP-harboring Plasmodium falciparum sporozoites infected in human primary hepatocytes assessed as reduction in parasite growth at 10 ug/ml treated every 24 hrs by DAPI staining-based fluorescence microscopic analysis; type: functional, organism-based; method in brief: as §3
Plasmodium berghei [13] = experiment: Antiplasmodial activity against GFP-harboring Plasmodium berghei sporozoites infected in human HepG2 cells assessed as reduction in parasite growth at 10 ug/ml treated every 24 hrs by DAPI staining-based fluorescence microscopic analysis; type: functional, organism-based; method in brief: as §3
Plasmodium yoelii [14] = experiment: Antiplasmodial activity against GFP-harboring Plasmodium yoelii sporozoites infected in human HepG2 cells expressing CD81 assessed as reduction in parasite growth at 10 ug/ml treated every 24 hrs by DAPI staining-based fluorescence microscopic analysis; type: functional, organism-based; method in brief: as §3
Plasmodium yoelii [15] = experiment: Antiplasmodial activity against GFP-harboring Plasmodium yoelii sporozoites infected in human HepG2 cells expressing CD81 assessed as reduction in parasite growth treated every 24 hrs by DAPI staining-based fluorescence microscopic analysis; type: functional, organism-based; details: HepG2, 24 h; method in brief: as §3
[16] = Selectivity index, ratio of CC50 for human HepG2 cells expressing CD81 to IC50 for GFP-expressing Plasmodium yoelii sporozoites; type: toxicity; details: read-out: Ratio CC50/IC50; method in brief: as §2

SMILES	CC50 at 48 h [1]	Activity (Plasmodium yoelii [2])	selectivity ratio [3]	IC50 (Plasmodium falciparum [4])	IC50 (Plasmodium falciparum [5])	IC50 (Plasmodium berghei [6])	selectivity ratio [7]	selectivity ratio [8]	CC50 at 48 h [9]	CC50 at 48 h [10]	IC50 (Plasmodium falciparum [11])	inhibition (Plasmodium falciparum [12])	inhibition (Plasmodium berghei [13])	inhibition (Plasmodium yoelii [14])	IC50 (Plasmodium yoelii [15])	selectivity ratio [16]
COc1cc(NC(C)CCCNC(=O)c2c(C)[n+]([O-])c3cc(C)c(C)cc3[n+]2[O-])c2ncccc2c1 (stereo unspecified)	> 202 µM	0.06%	> 17.8	8.11 µM	30.8 µM	11.3 µM	20.2	> 3.82	> 202 µM	> 202 µM	52.9 µM					
Cc1cc2c(cc1C)[n+]([O-])c(C(=O)NCCNc1ccnc3cc(Cl)ccc13)c(C)[n+]2[O-]					0.68 µM			71.7	64.5 µM		0.9 µM	inactive	inactive	inactive		
COc1cc(NC(C)CCCNC(=O)c2c(C)[n+]([O-])c3ccc(OC)cc3[n+]2[O-])c2ncccc2c1 (stereo unspecified)	> 204 µM	0.02%	> 14.5		27 µM	14.1 µM		> 6.63	> 204 µM	> 204 µM	30.7 µM	inactive		inactive		
COc1cc(NC(C)CCCNC(=O)c2c(C)[n+]([O-])c3ccc(C)cc3[n+]2[O-])c2ncccc2c1 (stereo unspecified)	> 207 µM	0.03%	17.3	7.21 µM	44.9 µM	6.34 µM	28.6	2.17	110 µM	> 207 µM	50.6 µM				14 µM	14.7
Cc1ccc2c(c1)[n+]([O-])c(C(=O)NCCNc1ccnc3cc(Cl)ccc13)c(C)[n+]2[O-]					0.57 µM			14	31.4 µM		2.24 µM					
